In ChEMBL document CHEMBL1250477, “Reverse engineering truncations of an antimicrobial peptide dimer to identify the origins of potency and broad spectrum of action” (J Med Chem, 2010):
Converted amounts (≈) assume the structure as drawn. The source made the active and inactive calls. The rule behind the calls is not given here.

What was measured:
Escherichia coli [1] = assay: Antibacterial activity against Escherichia coli ML35p after 18 hrs; type: functional
Procedure, shortened: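 Broth microdilution, modified MIC method for cationic peptides. Overnight culture diluted in Mueller Hinton broth to 10⁵ CFU/mL; peptide added from 10× stock in 0.2% BSA/0.01% acetic acid. MIC = lowest concentration inhibiting measurable growth. Triplicates, repeated at least twice.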

Staphylococcus aureus [2] = assay: Antibacterial activity against vancomycin/methicillin-resistant Staphylococcus aureus ATCC 700699 after 18 hrs; type: functional; details: ATCC 700699, 18 h
Procedure, shortened: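 Modified broth microdilution for cationic peptides. Overnight cells were diluted in Mueller Hinton broth to 10⁵ CFU/mL, and peptide was added from a 10× stock in 0.2% BSA/0.01% acetic acid. MIC = lowest concentration inhibiting measurable growth. Triplicates, repeated at least twice.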

Escherichia coli [3] = assay: Antibacterial activity against Escherichia coli ML35p assessed as reduction of colony forming units at 4 times MIC concentration after 5 mins; type: functional; parameters: scale not given: the % may be the effect or the level left
Procedure, shortened: (§1)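 Time-kill: overnight culture diluted in MH broth to 10⁵ CFU/mL. 1 mL exposed to peptide at 4× MIC, or water as control, at 37 °C, 200 rpm. At time points, aliquots diluted and plated on MH agar. Colonies counted after 20 h at 37 °C. Time to ~95% kill estimated.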

Escherichia coli [4] = assay: Ratio of MBC to MIC for Escherichia coli ML35p; type: functional
Procedure, shortened: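 MBC per CLSI: 100 μL from each clear MIC well plated on MH agar in triplicate, 18 h incubation; MBC = lowest concentration preventing growth of 99.9% of bacteria. Ratio taken as MBC/MIC. Two independent experiments in triplicate.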

Escherichia coli [5] = assay: Antibacterial activity against Escherichia coli ML35p assessed as reduction of colony forming units at 4 times MIC concentration after 20 mins; type: functional; parameters: scale not given: the % may be the effect or the level left; procedure, shortened: as §1
Escherichia coli [6] = assay: Induction of morphological changes in Escherichia coli ML35p assessed as thin filamentous phenotype at MIC concentration after 18 hrs using propidium iodide/Syto9 staining by microscopic analysis; type: functional, organism-based
Procedure, shortened: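 Incubated overnight (18 h) with peptide at its MIC, 37 °C, 200 rpm. Stained 15 min with PI (2.7 μM) and Syto 9 (6 μM), smeared, heat-fixed and imaged under Syto and PI filters. Untreated cells as control.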

Escherichia coli [7] = assay: Drug uptake in Escherichia coli ML35p outer membrane assessed as increase in fluorescence of N-phenylnaphthylamine at 10 uM measured for 10 mins; type: ADME, organism-based; details: in vivo
Procedure, shortened: (§2)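 NPN uptake: mid-log cells washed and resuspended in 5 mM glucose/5 mM HEPES pH 7.2. Peptide added to 10 μM final, with 10 μM NPN. Fluorescence (ex 350 nm, em 420 nm) monitored for 10 min.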

Escherichia coli [8] = assay: Drug uptake in Escherichia coli ML35p inner membrane assessed as increase in fluorescence of propidium iodide at 10 uM measured for 10 mins; type: ADME, organism-based; details: in vivo
Procedure, shortened: (§3)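 PI uptake: mid-log cells washed and resuspended in 5 mM glucose/5 mM HEPES pH 7.2. Peptide added to 10 μM final, with 2.7 μM propidium iodide. Fluorescence (ex 535 nm, em 617 nm) followed for 10 min; lag before rise read from trace.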

Escherichia coli [9] = assay: Antibacterial activity against Escherichia coli ML35p assessed as reduction of colony forming units at 4 times MIC concentration after 40 mins; type: functional; parameters: scale not given: the % may be the effect or the level left; procedure, shortened: as §1
Staphylococcus aureus [10] = assay: Ratio of MBC to MIC for vancomycin/methicillin-resistant Staphylococcus aureus ATCC 700699; type: functional
Procedure, shortened: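 For MBC, 100 μL from each clear well was plated on MH agar in triplicate and incubated for 18 h. MBC = lowest concentration preventing growth of 99.9% of bacteria. The ratio is MBC divided by MIC. Two independent experiments.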

Escherichia coli [11] = assay: Drug uptake in Escherichia coli ML35p outer membrane assessed as time required to permeabilize to outer membrane at 10 uM; type: ADME, organism-based; details: in vivo; procedure, shortened: as §2
Escherichia coli [12] = assay: Drug uptake in Escherichia coli ML35p inner membrane assessed as lag time at 10 uM; type: ADME, organism-based; details: in vivo; procedure, shortened: as §3
Escherichia coli [13] = assay: Drug uptake in Escherichia coli ML35p inner membrane assessed as time required to permeabilize to inner membrane at 10 uM; type: ADME, organism-based; details: in vivo; procedure, shortened: as §3

CC(=O)NCC(=O)N[C@@H](CCCNC(=N)N)C(=O)N[C@@H](CCCCN)C(=O)N/C(=C/c1ccccc1)C(=O)N[C@@H](Cc1c[nH]cn1)C(=O)N[C@@H](CCCCN)C(=O)N/C(=C\c1ccccc1)C(=O)N[C@@H](Cc1c[nH]c2ccccc12)C(=O)N[C@@H](C)C(=O)NCCCC[C@H](NC(=O)[C@H](C)NC(=O)[C@H](Cc1c[nH]c2ccccc12)NC(=O)/C(=C\c1ccccc1)NC(=O)[C@H](CCCCN)NC(=O)[C@H](Cc1c[nH]cn1)NC(=O)/C(=C\c1ccccc1)NC(=O)[C@H](CCCCN)NC(=O)[C@H](CCCNC(=N)N)NC(=O)CNC(C)=O)C(N)=O [listing 1 of 2 here]
MBC (Escherichia coli [1]): 10 µM (≈ 25.4 µg/mL)
MIC (Escherichia coli [1]): 5 µM (≈ 12.7 µg/mL)
MIC (Staphylococcus aureus [2]): > 100 µM
Activity (Escherichia coli [3]): 50%
Ratio (Escherichia coli [4]): 2
Activity (Escherichia coli [5]): 95%

CC(=O)NCC(=O)N[C@@H](CCCNC(=N)N)C(=O)N[C@H](CCCCN)C(=O)N/C(=C/c1ccccc1)C(=O)N[C@@H](Cc1c[nH]cn1)C(=O)N[C@H](CCCCN)C(=O)N/C(=C\c1ccccc1)C(=O)N[C@@H](Cc1c[nH]c2ccccc12)C(=O)N[C@@H](C)C(=O)NCCCC[C@@H](NC(=O)[C@H](C)NC(=O)[C@H](Cc1c[nH]c2ccccc12)NC(=O)/C(=C\c1ccccc1)NC(=O)[C@@H](CCCCN)NC(=O)[C@H](Cc1c[nH]cn1)NC(=O)/C(=C\c1ccccc1)NC(=O)[C@@H](CCCCN)NC(=O)[C@@H](CCCNC(=N)N)NC(=O)CNC(C)=O)C(N)=O
Activity (Escherichia coli [6]): Active

CC(=O)NCC(=O)N[C@@H](CCCCN)C(=O)N/C(=C/c1ccccc1)C(=O)N[C@@H](Cc1c[nH]cn1)C(=O)N[C@@H](CCCCN)C(=O)N/C(=C\c1ccccc1)C(=O)N[C@@H](Cc1c[nH]c2ccccc12)C(=O)N[C@@H](C)C(=O)NCCCC[C@H](NC(=O)[C@H](C)NC(=O)[C@H](Cc1c[nH]c2ccccc12)NC(=O)/C(=C\c1ccccc1)NC(=O)[C@H](CCCCN)NC(=O)[C@H](Cc1c[nH]cn1)NC(=O)/C(=C\c1ccccc1)NC(=O)[C@H](CCCCN)NC(=O)CNC(C)=O)C(N)=O [listing 1 of 2 here]
Drug uptake (Escherichia coli [7]): Active
Drug uptake (Escherichia coli [8]): Not Active

CC(=O)NCC(=O)N[C@@H](CCCCN)C(=O)N/C(=C/c1ccccc1)C(=O)N[C@@H](Cc1c[nH]cn1)C(=O)N[C@@H](CCCCN)C(=O)N/C(=C\c1ccccc1)C(=O)N[C@@H](Cc1c[nH]c2ccccc12)C(=O)N[C@@H](C)C(=O)NCCCC[C@H](NC(=O)[C@H](C)NC(=O)[C@H](Cc1c[nH]c2ccccc12)NC(=O)/C(=C\c1ccccc1)NC(=O)[C@H](CCCCN)NC(=O)[C@H](Cc1c[nH]cn1)NC(=O)/C(=C\c1ccccc1)NC(=O)[C@H](CCCCN)NC(=O)CNC(C)=O)C(N)=O [listing 2 of 2 here]
Activity (Escherichia coli [9]): 95%
MBC (Escherichia coli [1]): 15 µM (≈ 33.4 µg/mL)
MIC (Escherichia coli [1]): 10 µM (≈ 22.3 µg/mL)
MIC (Staphylococcus aureus [2]): > 100 µM
Activity (Escherichia coli [3]): 50%
Ratio (Escherichia coli [4]): 1.5

CC(=O)NCC(=O)N/C(=C/c1ccccc1)C(=O)N[C@@H](CCCNC(=N)N)C(=O)N[C@@H](CCCCN)C(=O)N/C(=C/c1ccccc1)C(=O)N[C@@H](Cc1c[nH]cn1)C(=O)N[C@@H](CCCCN)C(=O)N/C(=C\c1ccccc1)C(=O)N[C@@H](Cc1c[nH]c2ccccc12)C(=O)N[C@@H](C)C(=O)NCCCC[C@H](NC(=O)[C@H](C)NC(=O)[C@H](Cc1c[nH]c2ccccc12)NC(=O)/C(=C\c1ccccc1)NC(=O)[C@H](CCCCN)NC(=O)[C@H](Cc1c[nH]cn1)NC(=O)/C(=C\c1ccccc1)NC(=O)[C@H](CCCCN)NC(=O)[C@H](CCCNC(=N)N)NC(=O)/C(=C\c1ccccc1)NC(=O)CNC(C)=O)C(N)=O [listing 1 of 2 here]
MBC (Escherichia coli [1]): 5 µM (≈ 14.1 µg/mL)
MIC (Escherichia coli [1]): 2.5 µM (≈ 7.07 µg/mL)
MBC (Staphylococcus aureus [2]): 7.5 µM (≈ 21.2 µg/mL)
MIC (Staphylococcus aureus [2]): 5 µM (≈ 14.1 µg/mL)
Activity (Escherichia coli [3]): 96%
Ratio (Escherichia coli [4]): 2
Ratio (Staphylococcus aureus [10]): 1.5

CC(=O)NCC(=O)N/C(=C/c1ccccc1)C(=O)N[C@@H](CCCNC(=N)N)C(=O)N[C@@H](CCCCN)C(=O)N/C(=C/c1ccccc1)C(=O)N[C@@H](Cc1c[nH]cn1)C(=O)N[C@@H](CCCCN)C(=O)N/C(=C\c1ccccc1)C(=O)N[C@@H](Cc1c[nH]c2ccccc12)C(=O)N[C@@H](C)C(=O)NCCCC[C@H](NC(=O)[C@H](C)NC(=O)[C@H](Cc1c[nH]c2ccccc12)NC(=O)/C(=C\c1ccccc1)NC(=O)[C@H](CCCCN)NC(=O)[C@H](Cc1c[nH]cn1)NC(=O)/C(=C\c1ccccc1)NC(=O)[C@H](CCCCN)NC(=O)[C@H](CCCNC(=N)N)NC(=O)/C(=C\c1ccccc1)NC(=O)CNC(C)=O)C(N)=O [listing 2 of 2 here]
Drug uptake (Escherichia coli [7]): Active
Drug uptake (Escherichia coli [8]): Active
Time (Escherichia coli [11]): 150 s
Time (Escherichia coli [12]): 2.5 min
Time (Escherichia coli [13]): 230 s

CC(=O)NCC(=O)N/C(=C/c1ccccc1)C(=O)N[C@@H](CCCNC(=N)N)C(=O)N[C@H](CCCCN)C(=O)N/C(=C/c1ccccc1)C(=O)N[C@@H](Cc1c[nH]cn1)C(=O)N[C@H](CCCCN)C(=O)N/C(=C\c1ccccc1)C(=O)N[C@@H](Cc1c[nH]c2ccccc12)C(=O)N[C@@H](C)C(=O)NCCCC[C@@H](NC(=O)[C@H](C)NC(=O)[C@H](Cc1c[nH]c2ccccc12)NC(=O)/C(=C\c1ccccc1)NC(=O)[C@@H](CCCCN)NC(=O)[C@H](Cc1c[nH]cn1)NC(=O)/C(=C\c1ccccc1)NC(=O)[C@@H](CCCCN)NC(=O)[C@@H](CCCNC(=N)N)NC(=O)/C(=C\c1ccccc1)NC(=O)CNC(C)=O)C(N)=O
Activity (Escherichia coli [6]): Active

CC(=O)NCC(=O)N[C@@H](CCCNC(=N)N)C(=O)N[C@@H](CCCCN)C(=O)N/C(=C/c1ccccc1)C(=O)N[C@@H](Cc1c[nH]cn1)C(=O)N[C@@H](CCCCN)C(=O)N/C(=C\c1ccccc1)C(=O)N[C@@H](Cc1c[nH]c2ccccc12)C(=O)N[C@@H](C)C(=O)NCCCC[C@H](NC(=O)[C@H](C)NC(=O)[C@H](Cc1c[nH]c2ccccc12)NC(=O)/C(=C\c1ccccc1)NC(=O)[C@H](CCCCN)NC(=O)[C@H](Cc1c[nH]cn1)NC(=O)/C(=C\c1ccccc1)NC(=O)[C@H](CCCCN)NC(=O)[C@H](CCCNC(=N)N)NC(=O)CNC(C)=O)C(N)=O [listing 2 of 2 here]
Drug uptake (Escherichia coli [7]): Active
Drug uptake (Escherichia coli [8]): Not Active

CC(=O)NCC(=O)N[C@H](CCCCN)C(=O)N/C(=C\c1ccccc1)C(=O)N[C@@H](Cc1c[nH]c2ccccc12)C(=O)N[C@@H](C)C(=O)NCCCC[C@@H](NC(=O)[C@H](C)NC(=O)[C@H](Cc1c[nH]c2ccccc12)NC(=O)/C(=C\c1ccccc1)NC(=O)[C@@H](CCCCN)NC(=O)CNC(C)=O)C(N)=O [PEPTIDE A]
MIC (Escherichia coli [1]): > 100 µM
MIC (Staphylococcus aureus [2]): > 100 µM

CC(=O)NCC(=O)N[C@@H](Cc1c[nH]cn1)C(=O)N[C@H](CCCCN)C(=O)N/C(=C\c1ccccc1)C(=O)N[C@@H](Cc1c[nH]c2ccccc12)C(=O)N[C@@H](C)C(=O)NCCCC[C@@H](NC(=O)[C@H](C)NC(=O)[C@H](Cc1c[nH]c2ccccc12)NC(=O)/C(=C\c1ccccc1)NC(=O)[C@@H](CCCCN)NC(=O)[C@H](Cc1c[nH]cn1)NC(=O)CNC(C)=O)C(N)=O
MIC (Escherichia coli [1]): > 100 µM
MIC (Staphylococcus aureus [2]): > 100 µM

CC(=O)NCC(=O)N[C@H](CCCCN)C(=O)N/C(=C/c1ccccc1)C(=O)N[C@@H](Cc1c[nH]cn1)C(=O)N[C@H](CCCCN)C(=O)N/C(=C\c1ccccc1)C(=O)N[C@@H](Cc1c[nH]c2ccccc12)C(=O)N[C@@H](C)C(=O)NCCCC[C@@H](NC(=O)[C@H](C)NC(=O)[C@H](Cc1c[nH]c2ccccc12)NC(=O)/C(=C\c1ccccc1)NC(=O)[C@@H](CCCCN)NC(=O)[C@H](Cc1c[nH]cn1)NC(=O)/C(=C\c1ccccc1)NC(=O)[C@@H](CCCCN)NC(=O)CNC(C)=O)C(N)=O
Activity (Escherichia coli [6]): Active
